In ChEMBL document CHEMBL1629563, “Pharmacokinetic and safety evaluation of BILR 355, a second-generation nonnucleoside reverse transcriptase inhibitor, in healthy volunteers” (Antimicrob Agents Chemother, 2008):

Assays:
Homo sapiens [1] = test: Toxicity in healthy human assessed as occurrence of flatulence at 50 mg, po administered as single dose relative to control; format: organism-based; settings: in vivo
[2] = Renal clearance in healthy human at 37.5 mg, po administered as single dose coadministered with 100 mg of ritonavir by high-pressure liquid chromatography-tandem mass spectrometry/mass spectrometry method; format: ADME, organism-based, Kidney; settings: in vivo, read-out: CL_renal (converted)
Homo sapiens [3] = test: Toxicity in healthy human assessed as occurrence of herpes simplex at 100 mg, po administered as single dose relative to control; format: organism-based; settings: in vivo
[4] = Tmax in healthy human at 50 mg, po administered as single dose coadministered with 100 mg of ritonavir; format: ADME, organism-based; settings: in vivo
Homo sapiens [5] = test: Toxicity in healthy human assessed as occurrence of migraine at 1 mg, po administered as single dose relative to control; format: organism-based; settings: in vivo
[6] = Apparent volume of distribution in terminal phase in healthy human at 5 mg, po administered as single dose coadministered with 100 mg of ritonavir; format: ADME, organism-based; settings: in vivo, read-out: Vz/F
Outline: (§1)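 Healthy male volunteers, fasted overnight, got one oral dose of BILR 355 in PEG solution with 200 ml water. Ritonavir 100 mg was given 10 h before and again with the dose. Plasma was sampled (EDTA) from predose to 144 h and assayed by validated LC-MS/MS. Cmax and Vz/F came from noncompartmental analysis. Vss/F = CL/F·(MRTp.o. − 1/Ka), with Ka from compartmental modelling.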

Homo sapiens [7] = test: Toxicity in healthy human assessed as occurrence of herpes simplex at 50 mg, po administered as single dose relative to control; format: organism-based; settings: in vivo
[8] = Apparent oral clearance in healthy human at 5 mg, po administered as single dose; format: ADME, organism-based; settings: in vivo
Outline: (§2)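 Healthy male volunteers, six active plus two placebo per dose group, single oral dose in PEG solution with 200 ml water after overnight fast; breakfast 60 to 90 min post-dose. EDTA plasma sampled predose to 144 h. Assayed by validated LC-MS/MS after protein precipitation. Noncompartmental analysis, AUC by linear up/log down trapezoidal rule; Vss = CL/F·(MRTp.o. − 1/Ka).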

Homo sapiens [9] = test: Toxicity in healthy human assessed as occurrence of maculopapular rash at 12.5 mg, po administered as single dose coadministered with 100 mg of ritonavir; format: organism-based; settings: in vivo
Homo sapiens [10] = test: Toxicity in healthy human assessed as occurrence of fatigue at 62.5 mg, po administered as single dose coadministered with 100 mg of ritonavir; format: organism-based; settings: in vivo
[11] = Mean residence time in high fat fed healthy human at 50 mg, po administered as single dose coadministered with 100 mg of ritonavir; format: ADME, organism-based; settings: in vivo
[12] = AUC (0 to last) in healthy human at 25 mg, po administered as single dose; format: ADME, organism-based; parameters: dose 25 mg, route oral, time 0 - last; settings: plasma; outline: as §2
[13] = Mean residence time in healthy human at 37.5 mg, po administered as single dose coadministered with 100 mg of ritonavir; format: ADME, organism-based; settings: in vivo
Homo sapiens [14] = test: Ratio of Cmax in human at 75 mg, po in presence of 100 mg of ritonavir to Cmax in human at 75 mg, po; format: ADME, organism-based; settings: in vivo
[15] = Mean residence time in healthy human at 5 mg, po administered as single dose; format: ADME, organism-based; settings: in vivo
Homo sapiens [16] = test: Toxicity in healthy human assessed as occurrence of abdominal pain at 100 mg, po administered as single dose relative to control; format: organism-based, Abdomen; settings: in vivo
[17] = Drug excretion in healthy human urine assessed as unchanged drug at 37.5 mg, po administered as single dose coadministered with 100 mg of ritonavir by high-pressure liquid chromatography-tandem mass spectrometry/mass spectrometry method; format: ADME, organism-based; settings: read-out: Drug uptake
Outline: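 Ritonavir 100 mg was given 10 h before and with one oral dose of BILR 355 in PEG solution. Urine was collected by weight as predose blank, then 0-6, 6-24 and 24-72 h, stored at −20°C and assayed by LC-MS/MS. fe = unchanged drug excreted (Ae) as a percentage of dose. Line 50: high-fat breakfast 30 min before dosing.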

Homo sapiens [18] = test: Toxicity in healthy human assessed as occurrence of diarrhea at 12.5 mg, po administered as single dose coadministered with 100 mg of ritonavir; format: organism-based; settings: in vivo
[19] = Renal clearance in healthy human at 62.5 mg, po administered as single dose coadministered with 100 mg of ritonavir by high-pressure liquid chromatography-tandem mass spectrometry/mass spectrometry method; format: ADME, organism-based, Kidney; settings: in vivo, read-out: CL_renal (converted)
Homo sapiens [20] = test: Toxicity in healthy human assessed as occurrence of constipation at 5 mg, po administered as single dose relative to control; format: organism-based; settings: in vivo
Homo sapiens [21] = test: Toxicity in healthy human assessed as occurrence of vomiting at 12.5 mg, po administered as single dose relative to control; format: organism-based; settings: in vivo
Homo sapiens [22] = test: Toxicity in healthy human assessed as occurrence of frequent bowel movements at 12.5 mg, po administered as single dose relative to control; format: organism-based; settings: in vivo
Homo sapiens [23] = test: Apparent oral clearance in healthy human at 75 mg, po administered as single dose; format: ADME, organism-based; settings: in vivo; outline: as §2
Homo sapiens [24] = test: Toxicity in healthy human assessed as occurrence of maculopapular rash at 5 mg, po administered as single dose relative to control; format: organism-based; settings: in vivo
[25] = AUC (0 to last) in healthy human at 100 mg, po administered as single dose; format: ADME, organism-based; parameters: dose 100 mg, time 0 - last, route oral; settings: plasma; outline: as §2
[26] = Apparent volume of distribution at steady state in healthy human at 25 mg, po administered as single dose coadministered with 100 mg of ritonavir; format: ADME, organism-based; settings: in vivo, read-out: Vss/F; outline: as §1
[27] = Renal clearance in healthy human at 12.5 mg, po administered as single dose coadministered with 100 mg of ritonavir by high-pressure liquid chromatography-tandem mass spectrometry/mass spectrometry method; format: ADME, organism-based, Kidney; settings: in vivo, read-out: CL_renal (converted)
[28] = Tmax in healthy human at 75 mg, po administered as single dose coadministered with 100 mg of ritonavir; format: ADME, organism-based; settings: in vivo
[29] = AUC (0 to infinity) in healthy human at 37.5 mg, po administered as single dose coadministered with 100 mg of ritonavir; format: ADME, organism-based; parameters: dose 37.5 mg, route oral, time infinity; settings: plasma
Outline: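 Healthy male volunteers, fasted. Ritonavir 100 mg given 10 h before and again together with single oral BILR 355 in PEG solution. EDTA plasma sampled predose to 144 h. LC-MS/MS assay after protein precipitation. Noncompartmental analysis, AUC by linear up/log down trapezoidal rule; Vss = CL/F·(MRTp.o. − 1/Ka).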

Homo sapiens [30] = test: Toxicity in healthy human assessed as occurrence of nausea at 50 mg, po administered as single dose relative to control; format: organism-based; settings: in vivo
Homo sapiens [31] = test: Toxicity in healthy human assessed as occurrence of diarrhea at 25 mg, po administered as single dose coadministered with 100 mg of ritonavir; format: organism-based; settings: in vivo
Homo sapiens [32] = test: Toxicity in healthy human assessed as occurrence of vomiting at 50 mg, po administered as single dose relative to control; format: organism-based; settings: in vivo
[33] = Mean residence time in healthy human at 75 mg, po administered as single dose; format: ADME, organism-based; settings: in vivo
Homo sapiens [34] = test: Toxicity in healthy human assessed as occurrence of migraine at 12.5 mg, po administered as single dose relative to control; format: organism-based; settings: in vivo
Homo sapiens [35] = test: Toxicity in high fat fed healthy human assessed as occurrence of aphthous stomatitis at 50 mg, po administered as single dose coadministered with 100 mg of ritonavir; format: organism-based; settings: in vivo

- CL renal [2]: 4.92 mL/min
- Tmax [4]: 0.958 h
- Vd/F [6]: 153 L
- CL/F [8]: 2480 mL/min
- MRT [11]: 18.7 h
- AUC(0-t) [12]: 128 ng·h/mL
- MRT [13]: 16.9 h
- Ratio (Homo sapiens [14]): 2.3
- MRT [15]: 7.74 h
- dose excreted [17]: 4.58%
- CL renal [19]: 7.17 mL/min
- CL/F (Homo sapiens [23]): 272 L/h
- AUC(0-t) [25]: 1300 ng·h/mL
- Vd/F [26]: 102 L
- CL renal [27]: 7.3 mL/min
- Tmax [28]: 1.63 h
- AUC(0-inf) [29]: 5960 ng·h/mL
- MRT [33]: 2.95 h
Structure (SMILES): CCN1c2ncc(CCOc3cc[n+]([O-])c4ccccc34)cc2C(=O)N(C)c2cccnc21 [BILR 355]
- Activity (Homo sapiens [1]): 0%
- Activity (Homo sapiens [3]): 0%
- Activity (Homo sapiens [5]): 0%
- Activity (Homo sapiens [7]): 0%
- Activity (Homo sapiens [9]): 0%
- Activity (Homo sapiens [10]): 0%
- Activity (Homo sapiens [16]): 0%
- Activity (Homo sapiens [18]): 0%
- Activity (Homo sapiens [20]): 0%
- Activity (Homo sapiens [21]): 0%
- Activity (Homo sapiens [22]): 0%
- Activity (Homo sapiens [24]): 0%
- Activity (Homo sapiens [30]): 0%
- Activity (Homo sapiens [31]): 0%
- Activity (Homo sapiens [32]): 0%
- Activity (Homo sapiens [34]): 0%
- Activity (Homo sapiens [35]): 0%
